Measurements pooled from the literature.
Compare with care: the assays were run in different laboratories.
Target: LIM domain kinase 2 (LIMK2, Homo sapiens, UniProt P53671)

N[C@H]1CCN(c2nccc(-c3cnn4ncccc34)n2)C1  remaining binding (binding; 1 µM): 100%
CC(=O)N1CCC(c2ccc(C(=O)NC3=NCCN3)cc2C(F)(F)F)CC1  remaining binding (cell-free assay, competition with immobilised ligand; 1 µM): 98%
O=C(NCCCN1CCOCC1)c1ccc(Nc2nccc(-c3cc4ccccc4s3)n2)cc1  remaining binding (binding, competition with immobilised ligand; 1 µM): 59%
CNC(=O)c1ccc(Nc2ncc(C(F)(F)F)c(NCc3nccnc3N(C)S(C)(=O)=O)n2)cc1  remaining binding (cell-free assay, competition with immobilised ligand; 0.1 µM): 87%
c1cncc(-c2cccc(Nc3nccc(NC4CCCCC4)n3)c2)c1  remaining binding (binding, competition with immobilised ligand; 10 µM): 45%
CN(C)c1ncc(F)c(-c2cnn3ncccc23)n1  remaining binding (binding; 1 µM): 82%
Cc1cnc(Nc2ccc(C(=O)N3CCC(N4CCCC4)CC3)cc2)nc1-c1cc2ccccc2s1  remaining binding (binding, competition with immobilised ligand; 1 µM): 30%
CC1=C(C#N)C(c2ccc3c(c2)c(NC(=O)c2ccccc2C)nn3C)C(C#N)=C(C)N1  remaining binding (cell-free assay, competition with immobilised ligand; 1 µM): 99%
O=C(NCC1CCOCC1)c1n[nH]cc1NC(=O)c1c(F)cccc1F  remaining binding (binding, competition with immobilised ligand; 1 µM): 97%
CNC(=O)[C@@H]1CC[C@@H](n2c(-c3ccc4cnccc4c3)nc3ccc(C(=O)NCc4cccc(C(N)=O)c4)cc32)C1  remaining binding (binding, competition with immobilised ligand; 1 µM): 100%
CN(C)C(=O)Cn1cc(-c2nc(C3(c4ccc(-c5cnc(N)nc5)cc4)CC3)no2)cn1  remaining binding (cell-free assay, competition with immobilised ligand; 1 µM): 85%
CC1CCCN1c1nccc(-c2cnn3ncccc23)n1 (stereo not shown)  remaining binding (binding; 1 µM): 96%
CCN1CCN(Cc2ccc(C(=O)Nc3ccc(C)c(Oc4ccc5c(c4)CC(=O)N5)c3)cc2C(F)(F)F)CC1  remaining binding (binding, competition with immobilised ligand; 1 µM): 100%
O=C(c1ccc(Nc2nccc(-c3cc4ccccc4s3)n2)cc1)N1CCC(N2CCCC2)CC1  remaining binding (binding, competition with immobilised ligand; 1 µM): 47%
CN(C)c1nccc(-c2cnc3ncccn23)n1  remaining binding (binding; 1 µM): 91%
FC(F)(F)Oc1cccc(-c2cnc3ccc(-c4ccncc4)nn23)c1  remaining binding (cell-free assay, competition with immobilised ligand; 5 µM): 69%
O=C1NC(c2ccccn2)Sc2ccccc21 (stereo not shown)  remaining binding (cell-free assay, competition with immobilised ligand; 1 µM): 92%
Cc1cnn2ncc(-c3ccnc(N(C)C)n3)c2c1  remaining binding (binding; 1 µM): 94%
O=S(=O)(NC1CCC(c2cc(F)ccc2F)(S(=O)(=O)c2ccc(Cl)cc2)CC1)C(F)(F)F (stereo not shown)  remaining binding (cell-free assay, competition with immobilised ligand; 1 µM): 87%
C[C@H]1CCN(c2nccc(-c3cnn4ncccc34)n2)C1  remaining binding (binding; 1 µM): 75%
O=c1nc(-c2ccccn2)sc2ccccc12  remaining binding (binding, competition with immobilised ligand; 1 µM): 100%
CN(C)c1nccc(-c2cnn3ncccc23)n1  remaining binding (binding; 1 µM): 97%
